Reference: ChEMBL document CHEMBL5058577, “EUbOPEN Chemogenomics Library 2 (Multiplex)” (2022)

Test system: U2OS
Experiment: Multiplex assay against U2OS
Assay type: toxicity, cell-based
Details: human
Summary of the method: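 Hoechst33342, BioTracker Green Microtubule Cytoskeleton Dye, MitoTracker Red and Annexin V Alexa Fluor 680 were added to live cells at seeding, and imaging on a CQ1 microscope at 37°C and 5% CO2 followed compound addition. Gating by CellPathfinder machine learning separated cells into Hoechst high-intensity objects or normal cells, then normal cells into healthy, pyknosed or fragmented nuclei, then pyknosed cells into mitotic or apoptotic. Per cents of healthy-nucleus cells are reported for the tubulin, mitochondrial-mass and membrane-permeability phenotypes.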

[1] = 12 h, 1 µM, compound concentration 1 uM, replicate 1
[2] = 12 h, 1 µM, compound concentration 1 uM, replicate 2
[3] = 12 h, 10 µM, compound concentration 10 uM, replicate 1
[4] = 12 h, 10 µM, compound concentration 10 uM, replicate 2
[5] = 24 h, 1 µM, compound concentration 1 uM, replicate 1
[6] = 24 h, 1 µM, compound concentration 1 uM, replicate 2
[7] = 24 h, 10 µM, compound concentration 10 uM, replicate 1
[8] = 24 h, 10 µM, compound concentration 10 uM, replicate 2
[9] = 48 h, 1 µM, compound concentration 1 uM, replicate 1
[10] = 48 h, 1 µM, compound concentration 1 uM, replicate 2
[11] = 48 h, 10 µM, compound concentration 10 uM, replicate 1
[12] = 48 h, 10 µM, compound concentration 10 uM, replicate 2

O=C(NCC(=O)N1CC[C@H](N[C@H]2CC[C@@](O)(c3ccc(-c4ncccn4)cn3)CC2)C1)c1cccc(C(F)(F)F)c1 [PF-4136309]
Population Apoptotic (%) [1]: 79% | Population Fragmented Nuclei (%) [1]: 25% | Population Healthy Nuclei (%) [1]: 64% | Population Hoechst High Intensity Objects (%) [1]: 1% | Population Membrane Permeable-Phenotype (%) [1]: 6% | Population Mitochondria Different-Phenotype (%) [1]: 3% | Population Mitotic Cells (%) [1]: 20% | Population Normal (%) [1]: 98% | Population Pyknosed Nuclei (%) [1]: 9% | Population Tubulin-Different-Phenotype (%) [1]: 4% | Total Cell Count [1]: 249 | Population Apoptotic (%) [2]: 93% | Population Fragmented Nuclei (%) [2]: 13% | Population Healthy Nuclei (%) [2]: 74% | Population Hoechst High Intensity Objects (%) [2]: 4% | Population Membrane Permeable-Phenotype (%) [2]: 11% | Population Mitochondria Different-Phenotype (%) [2]: 5% | Population Mitotic Cells (%) [2]: 6% | Population Normal (%) [2]: 95% | Population Pyknosed Nuclei (%) [2]: 12% | Population Tubulin-Different-Phenotype (%) [2]: 8% | Total Cell Count [2]: 138 | Population Apoptotic (%) [3]: 68% | Population Fragmented Nuclei (%) [3]: 25% | Population Healthy Nuclei (%) [3]: 62% | Population Hoechst High Intensity Objects (%) [3]: 4% | Population Membrane Permeable-Phenotype (%) [3]: 15% | Population Mitochondria Different-Phenotype (%) [3]: 4% | Population Mitotic Cells (%) [3]: 31% | Population Normal (%) [3]: 95% | Population Pyknosed Nuclei (%) [3]: 12% | Population Tubulin-Different-Phenotype (%) [3]: 9% | Total Cell Count [3]: 242 | Population Apoptotic (%) [4]: 60% | Population Fragmented Nuclei (%) [4]: 22% | Population Healthy Nuclei (%) [4]: 66% | Population Hoechst High Intensity Objects (%) [4]: 1% | Population Membrane Permeable-Phenotype (%) [4]: 25% | Population Mitochondria Different-Phenotype (%) [4]: 10% | Population Mitotic Cells (%) [4]: 40% | Population Normal (%) [4]: 98% | Population Pyknosed Nuclei (%) [4]: 11% | Population Tubulin-Different-Phenotype (%) [4]: 11% | Total Cell Count [4]: 90 | Population Apoptotic (%) [5]: 80% | Population Fragmented Nuclei (%) [5]: 22% | Population Healthy Nuclei (%) [5]: 69% | Population Hoechst High Intensity Objects (%) [5]: 1% | Population Membrane Permeable-Phenotype (%) [5]: 4% | Population Mitochondria Different-Phenotype (%) [5]: 2% | Population Mitotic Cells (%) [5]: 20% | Population Normal (%) [5]: 98% | Population Pyknosed Nuclei (%) [5]: 8% | Population Tubulin-Different-Phenotype (%) [5]: 2% | Total Cell Count [5]: 304 | Population Apoptotic (%) [6]: 91% | Population Fragmented Nuclei (%) [6]: 16% | Population Healthy Nuclei (%) [6]: 76% | Population Hoechst High Intensity Objects (%) [6]: 3% | Population Membrane Permeable-Phenotype (%) [6]: 5% | Population Mitochondria Different-Phenotype (%) [6]: 4% | Population Mitotic Cells (%) [6]: 8% | Population Normal (%) [6]: 96% | Population Pyknosed Nuclei (%) [6]: 7% | Total Cell Count [6]: 169 | Population Apoptotic (%) [7]: 83% | Population Fragmented Nuclei (%) [7]: 23% | Population Healthy Nuclei (%) [7]: 62% | Population Hoechst High Intensity Objects (%) [7]: 3% | Population Membrane Permeable-Phenotype (%) [7]: 10% | Population Mitochondria Different-Phenotype (%) [7]: 3% | Population Mitotic Cells (%) [7]: 16% | Population Normal (%) [7]: 96% | Population Pyknosed Nuclei (%) [7]: 13% | Population Tubulin-Different-Phenotype (%) [7]: 3% | Total Cell Count [7]: 271 | Population Apoptotic (%) [8]: 75% | Population Fragmented Nuclei (%) [8]: 21% | Population Healthy Nuclei (%) [8]: 70% | Population Hoechst High Intensity Objects (%) [8]: 0% | Population Membrane Permeable-Phenotype (%) [8]: 15% | Population Mitochondria Different-Phenotype (%) [8]: 11% | Population Mitotic Cells (%) [8]: 25% | Population Normal (%) [8]: 99% | Population Pyknosed Nuclei (%) [8]: 7% | Population Tubulin-Different-Phenotype (%) [8]: 7% | Total Cell Count [8]: 102 | Population Apoptotic (%) [9]: 87% | Population Fragmented Nuclei (%) [9]: 14% | Population Healthy Nuclei (%) [9]: 74% | Population Hoechst High Intensity Objects (%) [9]: 2% | Population Membrane Permeable-Phenotype (%) [9]: 4% | Population Mitochondria Different-Phenotype (%) [9]: 3% | Population Mitotic Cells (%) [9]: 12% | Population Normal (%) [9]: 97% | Population Pyknosed Nuclei (%) [9]: 11% | Population Tubulin-Different-Phenotype (%) [9]: 3% | Total Cell Count [9]: 443 | Population Apoptotic (%) [10]: 96% | Population Fragmented Nuclei (%) [10]: 12% | Population Healthy Nuclei (%) [10]: 75% | Population Hoechst High Intensity Objects (%) [10]: 3% | Population Membrane Permeable-Phenotype (%) [10]: 6% | Population Mitotic Cells (%) [10]: 4% | Population Normal (%) [10]: 96% | Population Tubulin-Different-Phenotype (%) [10]: 4% | Total Cell Count [10]: 224 | Population Apoptotic (%) [11]: 69% | Population Fragmented Nuclei (%) [11]: 22% | Population Healthy Nuclei (%) [11]: 61% | Population Hoechst High Intensity Objects (%) [11]: 4% | Population Membrane Permeable-Phenotype (%) [11]: 9% | Population Mitochondria Different-Phenotype (%) [11]: 5% | Population Mitotic Cells (%) [11]: 30% | Population Normal (%) [11]: 95% | Population Pyknosed Nuclei (%) [11]: 15% | Population Tubulin-Different-Phenotype (%) [11]: 4% | Total Cell Count [11]: 360 | Population Apoptotic (%) [12]: 92% | Population Fragmented Nuclei (%) [12]: 20% | Population Healthy Nuclei (%) [12]: 60% | Population Hoechst High Intensity Objects (%) [12]: 0% | Population Membrane Permeable-Phenotype (%) [12]: 15% | Population Mitochondria Different-Phenotype (%) [12]: 8% | Population Mitotic Cells (%) [12]: 7% | Population Normal (%) [12]: 100% | Population Pyknosed Nuclei (%) [12]: 18% | Total Cell Count [12]: 138

COc1ccc2c(c1)C(C(=O)N(Cc1ccc(N(C)C)cc1)c1ccc(C(C)C)cc1)CCC2.Cl (stereo not given)
Population Apoptotic (%) [1]: 70% | Population Fragmented Nuclei (%) [1]: 36% | Population Healthy Nuclei (%) [1]: 54% | Population Hoechst High Intensity Objects (%) [1]: 4% | Population Membrane Permeable-Phenotype (%) [1]: 8% | Population Mitochondria Different-Phenotype (%) [1]: 5% | Population Mitotic Cells (%) [1]: 29% | Population Normal (%) [1]: 95% | Population Pyknosed Nuclei (%) [1]: 9% | Population Tubulin-Different-Phenotype (%) [1]: 4% | Total Cell Count [1]: 264 | Population Fragmented Nuclei (%) [2]: 17% | Population Healthy Nuclei (%) [2]: 73% | Population Hoechst High Intensity Objects (%) [2]: 3% | Population Membrane Permeable-Phenotype (%) [2]: 9% | Population Mitochondria Different-Phenotype (%) [2]: 3% | Population Mitotic Cells (%) [2]: 30% | Population Normal (%) [2]: 96% | Population Pyknosed Nuclei (%) [2]: 8% | Population Tubulin-Different-Phenotype (%) [2]: 2% | Total Cell Count [2]: 122 | Population Apoptotic (%) [3]: 38% | Population Fragmented Nuclei (%) [3]: 27% | Population Healthy Nuclei (%) [3]: 50% | Population Hoechst High Intensity Objects (%) [3]: 4% | Population Membrane Permeable-Phenotype (%) [3]: 73% | Population Mitochondria Different-Phenotype (%) [3]: 55% | Population Mitotic Cells (%) [3]: 61% | Population Normal (%) [3]: 95% | Population Pyknosed Nuclei (%) [3]: 22% | Population Tubulin-Different-Phenotype (%) [3]: 80% | Total Cell Count [3]: 224 | Population Apoptotic (%) [4]: 60% | Population Fragmented Nuclei (%) [4]: 16% | Population Healthy Nuclei (%) [4]: 60% | Population Membrane Permeable-Phenotype (%) [4]: 43% | Population Mitochondria Different-Phenotype (%) [4]: 73% | Population Mitotic Cells (%) [4]: 40% | Population Pyknosed Nuclei (%) [4]: 23% | Population Tubulin-Different-Phenotype (%) [4]: 58% | Total Cell Count [4]: 113 | Population Apoptotic (%) [5]: 75% | Population Fragmented Nuclei (%) [5]: 27% | Population Healthy Nuclei (%) [5]: 61% | Population Hoechst High Intensity Objects (%) [5]: 4% | Population Membrane Permeable-Phenotype (%) [5]: 5% | Population Mitochondria Different-Phenotype (%) [5]: 4% | Population Mitotic Cells (%) [5]: 24% | Population Normal (%) [5]: 95% | Population Pyknosed Nuclei (%) [5]: 11% | Population Tubulin-Different-Phenotype (%) [5]: 4% | Total Cell Count [5]: 273 | Population Apoptotic (%) [6]: 100% | Population Fragmented Nuclei (%) [6]: 18% | Population Healthy Nuclei (%) [6]: 73% | Population Hoechst High Intensity Objects (%) [6]: 2% | Population Mitochondria Different-Phenotype (%) [6]: 1% | Population Mitotic Cells (%) [6]: 0% | Population Normal (%) [6]: 97% | Population Pyknosed Nuclei (%) [6]: 7% | Population Tubulin-Different-Phenotype (%) [6]: 2% | Total Cell Count [6]: 146 | Population Apoptotic (%) [7]: 71% | Population Fragmented Nuclei (%) [7]: 25% | Population Healthy Nuclei (%) [7]: 50% | Population Hoechst High Intensity Objects (%) [7]: 2% | Population Membrane Permeable-Phenotype (%) [7]: 54% | Population Mitochondria Different-Phenotype (%) [7]: 42% | Population Mitotic Cells (%) [7]: 28% | Population Normal (%) [7]: 97% | Population Pyknosed Nuclei (%) [7]: 24% | Population Tubulin-Different-Phenotype (%) [7]: 49% | Total Cell Count [7]: 224 | Population Apoptotic (%) [8]: 86% | Population Fragmented Nuclei (%) [8]: 20% | Population Healthy Nuclei (%) [8]: 57% | Population Hoechst High Intensity Objects (%) [8]: 9% | Population Membrane Permeable-Phenotype (%) [8]: 45% | Population Mitochondria Different-Phenotype (%) [8]: 53% | Population Mitotic Cells (%) [8]: 13% | Population Normal (%) [8]: 90% | Population Pyknosed Nuclei (%) [8]: 22% | Population Tubulin-Different-Phenotype (%) [8]: 48% | Total Cell Count [8]: 115 | Population Apoptotic (%) [9]: 80% | Population Fragmented Nuclei (%) [9]: 21% | Population Healthy Nuclei (%) [9]: 65% | Population Hoechst High Intensity Objects (%) [9]: 2% | Population Membrane Permeable-Phenotype (%) [9]: 10% | Population Mitochondria Different-Phenotype (%) [9]: 5% | Population Mitotic Cells (%) [9]: 20% | Population Normal (%) [9]: 97% | Population Pyknosed Nuclei (%) [9]: 13% | Population Tubulin-Different-Phenotype (%) [9]: 3% | Total Cell Count [9]: 369 | Population Apoptotic (%) [10]: 93% | Population Fragmented Nuclei (%) [10]: 17% | Population Healthy Nuclei (%) [10]: 73% | Population Hoechst High Intensity Objects (%) [10]: 3% | Population Membrane Permeable-Phenotype (%) [10]: 6% | Population Mitochondria Different-Phenotype (%) [10]: 4% | Population Mitotic Cells (%) [10]: 6% | Population Normal (%) [10]: 96% | Population Pyknosed Nuclei (%) [10]: 8% | Population Tubulin-Different-Phenotype (%) [10]: 2% | Total Cell Count [10]: 203 | Population Apoptotic (%) [11]: 73% | Population Fragmented Nuclei (%) [11]: 21% | Population Healthy Nuclei (%) [11]: 47% | Population Hoechst High Intensity Objects (%) [11]: 3% | Population Membrane Permeable-Phenotype (%) [11]: 43% | Population Mitochondria Different-Phenotype (%) [11]: 26% | Population Mitotic Cells (%) [11]: 26% | Population Normal (%) [11]: 96% | Population Pyknosed Nuclei (%) [11]: 30% | Population Tubulin-Different-Phenotype (%) [11]: 31% | Total Cell Count [11]: 265 | Population Apoptotic (%) [12]: 92% | Population Fragmented Nuclei (%) [12]: 26% | Population Healthy Nuclei (%) [12]: 49% | Population Hoechst High Intensity Objects (%) [12]: 8% | Population Mitochondria Different-Phenotype (%) [12]: 36% | Population Mitotic Cells (%) [12]: 7% | Population Normal (%) [12]: 91% | Population Pyknosed Nuclei (%) [12]: 24% | Population Tubulin-Different-Phenotype (%) [12]: 42% | Total Cell Count [12]: 126
